Results of several laboratories.
Protocols differ between the studies behind these lines.
PIK3CA: Phosphatidylinositol 4,5-bisphosphate 3-kinase catalytic subunit alpha isoform (PIK3CA, Homo sapiens, UniProt P42336)
T1R2/T1R3: T1R2/T1R3 (Homo sapiens, UniProt Q7RTX0+Q8TE23)
FOLH1: Glutamate carboxypeptidase 2 (FOLH1, Homo sapiens, UniProt Q04609)

SMILES	target	assay	quantity	result
CN(C)C(=O)c1cc2cnc(Nc3cccc(-c4cccc5c(=O)cc(N6CCOCC6)oc45)c3)nc2n1C1CCCC1	PIK3CA	enzyme activity, inhibitor, radiometric	IC50	8.17 µM
CC(C)c1cccc(C(C)C)c1N=C1C(=O)N(Cc2ccc(Br)cc2)c2ccccc21	Phosphatidylinositol 4,5-bisphosphate 3-kinase catalytic subunit beta isoform (PIK3CB, Homo sapiens, UniProt P42338)	enzyme activity, inhibitor, ADP detection	IC50	0.0862 µM
CC1=CC(=O)NS(=O)(=O)O1	T1R2/T1R3	calcium signal, agonist	EC50	1340 µM
CC[C@H](C)[C@H](NC(=O)C[C@@H](NC(=O)CCC(=O)O)C(=O)O)C(=O)N[C@H]1CCc2cccc3c2N(C1=O)[C@H](C(=O)NCc1cn[nH]n1)C3	Granzyme B (GZMB, Homo sapiens, UniProt P10144)	enzyme activity, inhibitor, fluorescence	Ki	0.0072 µM
O=C(O)CC[C@H](NC(=O)N[C@@H](CCCCNC(=O)CCCCCCC(=O)NCCCC[C@@H](NC(=O)[C@H](CCC(=O)O)NC(=O)[C@H](CCC(=O)O)NC(=O)CCC(=O)NCCCN1CC[S][Tc]2(=[O])[S]CC[N]2CC1)C(=O)O)C(=O)O)C(=O)O (some centres unmarked)	FOLH1	binding, radioligand	Kd	0.0068 µM
CCc1ccc(N=C2C(=O)Nc3ccccc32)cc1	PIK3CA	enzyme activity, inhibitor, ADP detection	IC50	0.098 µM
CN(C)C(=O)c1cc2cnc(Nc3ccc(-c4cccc5c(=O)cc(N6CCOCC6)oc45)cc3)nc2n1C1CCCC1	PIK3CA	enzyme activity, inhibitor, radiometric	IC50	0.472 µM
O=S(=O)(O)NC1CCCCC1	T1R2/T1R3	calcium signal, agonist	EC50	2750 µM
COc1nc(-c2cccc(-c3ccccc3)c2C)ccc1CNCCNC(=O)CCCCCCCCCCC(=O)N1CCN(CCNC(=O)c2cc3c(=O)n4cccc(C)c4nc3n(CCc3cccs3)c2=N)CC1	Speckle-type POZ protein (SPOP, Homo sapiens, UniProt O43791)	binding, BLI	Kd	2.64 µM
CN(C)C(=O)c1cc2cnc(Nc3cc(C(F)(F)F)c(-c4cccc5c(=O)cc(N6CCOCC6)oc45)cn3)nc2n1C1CCCC1	PIK3CA	enzyme activity, inhibitor, radiometric	IC50	> 10 µM
CC1(C)CN(CCCCC(=O)N[C@H](Cc2ccccc2)C(=O)N[C@H](Cc2ccccc2)C(=O)N[C@H](CCCCNC(=O)CCCCCCC(=O)NCCCC[C@H](NC(=O)N[C@@H](CCC(=O)O)C(=O)O)C(=O)O)C(=O)O)CC[N]2CC(C)(C)[S][Tc]2(=[O])[S]1 (some centres unmarked)	FOLH1	binding, radioligand	Kd	0.0133 µM
O=C1C(=Nc2ccc(Cl)cc2)c2ccccc2N1Cc1ccc(Br)cc1	PIK3CA	enzyme activity, inhibitor, ADP detection	IC50	0.0298 µM
CC1(C)CN(CCCCC(=O)N[C@@H](CCC(=O)O)C(=O)N[C@@H](CCC(=O)O)C(=O)N[C@H](CCCCNC(=O)CCCCCCC(=O)NCCCC[C@H](NC(=O)N[C@@H](CCC(=O)O)C(=O)O)C(=O)O)C(=O)O)CC[N]2CC(C)(C)[S][Tc]2(=[O])[S]1 (some centres unmarked)	FOLH1	binding, radioligand	Kd	0.0061 µM
CCC(C(=O)N1C(=O)C(=Nc2ccc(Cl)cc2Br)c2ccccc21)c1ccccc1 (centres unmarked)	PIK3CA	enzyme activity, inhibitor, ADP detection	IC50	0.409 µM
